# Source: PubChem BioAssay
# Jurkat NFkB inh = inhibitors of the PMA/ionomycin-induced NF-kB reporter in Jurkat cells; PMA/ionomycin-induced NF-kB luciferase reporter, luminescence; inhibition, % at 4 µM; 330,000 compounds, 0.53% hits; AID 435003; in the data active means inhibition above about 50%
# NR2E3 ag-1 = NR2E3 (human) agonism; Q9Y5X4; GST-NR2E3/biotin-RetCOR TR-FRET, 1536-well; inhibition of corepressor binding, % at 4.78 µM; 320,000 compounds, 0.12% hits; AID 2300;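 active means percent inhibition above the cutoff of mean plus 3 SD of all tested compounds, set per screening campaign, cut at about 20% in these data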;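 further: 0% = DMSO wells and 100% = biotin wells as full block of FRET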
#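 system = GST-tagged NR2E3 plus biotinylated RetCOR corepressor | input = 1.35 nM GST-NR2E3 | also added = 7 nM biotin-RetCOR | schedule = 5 h incubation at 4 °C | measured by = TR-FRET with europium anti-GST and streptavidin-D2, 340 nm excitation | read-out = percent loss of FRET ratio relative to control wells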
# 697 NFkB inh = inhibitors of the PMA/ionomycin-induced NF-kB reporter in 697 B cells; 697 B-cell NF-kB luciferase reporter, 16 h; inhibition, % at 4 µM; 330,000 compounds, 0.33% hits; AID 435022; in the data active means inhibition above about 35%
# FGF22 binding = binders of recombinant human FGF22 by thermal shift; Q9HCT0; SYPRO orange fluorescence; percent of sucrose octasulfate shift, DMSO zero; 340,000 compounds, 1.5% hits; AID 651658; activity (Tm shift, normalised), % at 9.99 µM;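 active means mean Tm shift, scaled 0 neutral to 100 positive control, at about 1.3% or above, every replicate too, limit read from the data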
# Target sequence (Q9HCT0 whole entry, looked up): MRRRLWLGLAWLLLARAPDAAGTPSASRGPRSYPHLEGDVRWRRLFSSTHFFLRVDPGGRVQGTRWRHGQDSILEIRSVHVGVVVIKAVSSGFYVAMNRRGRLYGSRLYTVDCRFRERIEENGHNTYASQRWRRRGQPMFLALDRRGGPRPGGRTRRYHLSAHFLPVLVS
# NR2E3 ag-2 = human photoreceptor-specific nuclear receptor agonism; Q9Y5X4; CHO-S Gal4-NCOR/VP16-NR2E3 two-hybrid, luciferase; inhibition of corepressor binding, % at 3.98 µM; 360,000 compounds, 0.35% hits; AID 602229;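 active means inhibition above the mean of all tested compounds plus 3 SD, cut at about 70% in these data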;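 further: 0% = DMSO with NR2E3 transfected cells and 100% = cells lacking NR2E3 construct; higher means lower luciferase signal from less NR2E3 corepressor binding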
# miR-122 sensor = blocks miR-122 activity in Huh7 sensor cells; Huh7 miR-122 Renilla luciferase sensor, 48 h; neutral wells = 0, positive control = 100; activation (reporter increase), % at 12.5 µM; 340,000 compounds, 0.3% hits; AID 602342;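 active means mean replicate activation score at least 90 and every replicate individually at or above 90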;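 further: higher luciferase means less miR-122 activity so hits act as miR-122 inhibitors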
# Jurkat NFkB conf = inhibitors of the PMA/ionomycin-induced NF-kB reporter in Jurkat cells, retest. Jurkat NF-kB luciferase, 16 h. shares compounds with Jurkat NFkB inh. 2,700 compounds, 27% hits. inhibition, % at 4 µM;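 active means inhibition reaching about 45% at 4 µM in either replicate, limit read from the data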;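 further: plate controls were PMA/ionomycin stimulated DMSO wells for no effect and unstimulated DMSO wells for full effect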
# 697 NFkB conf = inhibitors of the PMA/ionomycin-induced NF-kB reporter in 697 B cells, retest | AID 449746 | shares compounds with 697 NFkB inh | 2,000 compounds, 35% hits | 697 B-cell NF-kB luciferase, 16 h | inhibition, % at 4 µM; in the data active means inhibition mostly above about 28%, no sharp cut-off; inactive means mostly below about 22%
# Active calls of the source: *; i = inactive; . = no result given; [ ] = dose if it differs, or a comment. The list is not random: actives were taken first. Their share in the collection is about 2.2%.
SMILES,Jurkat NFkB inh,NR2E3 ag-1,697 NFkB inh,FGF22 binding,NR2E3 ag-2,miR-122 sensor,Jurkat NFkB conf,697 NFkB conf
COc1cccc(-c2nc(-c3ccc(C(=O)O)cc3)no2)c1,-21,1,-351,0,-115,.,.,-413
Cc1ccc2nc(-c3ccc(NC(=O)C4CCCO4)cc3)[nH]c2c1 (stereo not given),-177,3,-147,.,-138,-3,-76,.
CN(C)C(=O)c1ccc(-c2ccccc2[C@@H]2[C@@H](C#N)N(C(=O)C3CCC3)[C@@H]2CO)cc1,.,.,.,0,.,.,.,.
COc1ccccc1NS(=O)(=O)c1ccc2ccccc2c1,5,1,-6,0,0,28,.,.
O=C(/C=C/Nc1ccc(F)cc1Br)c1ccccc1,-47,0,-343,.,-60,-1,.,-124
CCc1ccc(Nc2ncc3c(n2)CC(C)CC3=O)cc1 (stereo not given),-172,2,-164,0,-42,-3,-91,.
Cc1ccc(NC(=O)[C@H](Cc2c[nH]c3ccccc23)NC(=O)[C@@H]2Cc3ccccc3CN2)c(C)c1,-48,-5,i,0,9,2,.,-5
COc1cc(SC)ccc1C(=O)Nc1ccc(Br)cn1,-87,2,-321,0,-71,5,.,-452
Cc1c(-c2nc(-c3ccc(C(C)(C)C)cc3)no2)n(C)oc1=O,60*,-3,-418,0,-68,-3,-31,-413
C[C@H](NC(=O)c1nc[nH]c1C(=O)N[C@@H](C)C(=O)OCc1ccccc1)C(=O)OCc1ccccc1,51*,-1,56*,0,-11,.,86*,60*
Cc1cnc(NC(=O)COc2cccc3c2OC(C)(C)C3)s1,-60,2,i,.,-19,10,.,i
Cc1cccc(Nc2nc(-c3ccccn3)cs2)n1,-185,-4,-169,.,18,0,-93,.
CC(C)C(=O)Nc1ccc2nn(-c3ccccc3)nc2c1,-255,1,-357,0,-140,-5,-166,-329
COc1ccc(S(=O)(=O)N(C)C[C@H]2OCCCC[C@@H](C)Oc3ccc(NC(=O)c4ccncc4)cc3C(=O)N([C@@H](C)CO)C[C@H]2C)cc1,.,.,.,0,.,0[16.7 µM],.,.
O=c1oc(C2(O)CCCCC2)cc2ccc(-c3ccc4[nH]ccc4c3)cc12,-168,.,i,0,-59,3,-75,i
COc1cc([N+](=O)[O-])cc(/C=N/NC(=O)c2ccc(NC(=O)c3ccc(C)cc3)cc2)c1O,86*,.,81*,0,-30,-5,55*,77*
COc1ccc(C(=O)CN2C(=O)c3ccccc3S2(=O)=O)cc1,73*,-1,56*,0,17,4,58*,60*
Cc1cccnc1Nc1nc(-c2ccccc2)cs1,-152,-3,-252,0,-136,.,-93,-232
CCCC(=O)Nc1ccc(-c2nc3cc(C)ccc3o2)cc1,-168,-3,-379,.,-106,8,-96,-363
O=C(/C=C/c1ccc(Cl)cc1Cl)N1CCc2ccccc21,-155,-3,-195,.,-87,.,-88,.
CCC(=O)NC(=S)Nc1ccc(-c2nc3ccccc3s2)cc1,-152,-1,-184,.,-129,-1,-83,.
C=C1C(O)[C@@H]2O[C@]3(CC[C@H](/C=C/C(C)[C@@H]4CC(C)=CC5(O[C@H](C[C@@](C)(O)CO)CCC5O)O4)O3)CC[C@H]2O[C@@H]1C(O)CC(C)[C@H]1OC2(CCCCO2)CCC1C (stereo not given in full),92*,.,-405,.,.,.,78*,-170
O=C(C1CC1)N1CCc2cc(S(=O)(=O)NCCCN3CCCCC3)ccc21,-25,-3,-19,0,-5,1,.,.
N=c1cc(C2(O)CCCCC2)n2c(nc3ccccc32)s1,-161,5,-284,.,-80,-5,-89,-214
O=[N+]([O-])c1ccc(O)c(-c2cc(C(F)(F)F)nc(-c3ccccc3)n2)c1,45,-1,i,0,28,.,.,-460
